# Reference: PubChem BioAssay AID624466 (The Scripps Research Institute Molecular Screening Center, 2012)
# The whole screen tested about 360,000 compounds, of which about 5,400 (1.5%) were called active.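 The calls were made as follows: active = inhibition above a per-plate cutoff, the mean inhibition of test compounds on that plate plus 3 SD (cut at about 49% in these data); inactive = the rest.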 The list comes from a sample in which actives are over-represented; it also holds similar structures and randomly drawn compounds.
# Molecular target: Trace amine-associated receptor 1 (Homo sapiens) (UniProt Q96RJ0)
# Sequence (Q96RJ0 whole entry, looked up): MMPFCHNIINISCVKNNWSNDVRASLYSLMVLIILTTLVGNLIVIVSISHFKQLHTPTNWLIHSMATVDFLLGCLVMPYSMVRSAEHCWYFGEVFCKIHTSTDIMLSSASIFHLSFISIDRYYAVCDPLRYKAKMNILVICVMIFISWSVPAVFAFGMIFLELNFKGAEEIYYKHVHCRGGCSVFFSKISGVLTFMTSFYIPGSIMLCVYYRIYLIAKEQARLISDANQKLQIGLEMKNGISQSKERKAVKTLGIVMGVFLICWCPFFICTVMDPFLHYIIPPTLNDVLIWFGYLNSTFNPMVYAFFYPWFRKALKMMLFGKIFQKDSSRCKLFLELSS
# Test: blockers of beta-PEA-driven TAAR1 calcium signal – Fluo-8 calcium fluorescence, CHO RD-HGA16 cells, primary screen (AID 624466);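 also: 0% = DMSO plus EC80 beta-PEA response and 100% = DMSO alone without agonist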
# Details: CHO RD-HGA16 TAAR1, Fluo-8 calcium fluorescence, antagonist; at 3 µM; stronger effect = higher value
# Summary of the method: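 Test system: RD-HGA16 CHO cells with stable hTAAR1 and Gα16 / Probe or stimulus: EC80 β-phenethylamine stimulus / Times: seeding 17-24 h prior, 75-min 37 °C, 30-min RT dye loading / Detection: Fluo-8 calcium-sensitive fluorescence / Read-out basis: % inhibition scaled between DMSO and EC80 PEA controls / Repeats: singlicate, one well per test compound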
row,SMILES,inhibition
1,O=S1(=O)c2c(cccc2N2CCCC2)O[C@H](COCc2ccccc2)CN1C1CC1,23.8% (inactive)
2,CC(=O)N1CCN(Cc2cc(=O)oc3cc(C)ccc23)CC1,-3.73% (inactive)
3,CCOC(=O)C1=C(c2ccccc2)O/C(=C(/C(=O)OC)C(F)(F)F)S1,-4.35% (inactive)
4,Cc1nc2nc(SCC(=O)c3ccccc3)[nH]c2cc1Br,-5.84% (inactive)
5,COc1ccc(NC(=O)c2cn(-c3ccccc3)nc2SC)cc1,-11.6% (inactive)
6,CC(C)(C)c1ccc(SCCc2ccncc2)cc1,49.2% (active)
7,Cc1cc(N2CCN(C(=O)OC(C)(C)C)C[C@H]2C)ccc1N1CCN(Cc2ccccc2)[C@H](C)C1,8.39% (inactive)
8,CCNS(=O)(=O)c1ccc(CCC(=O)N2CCN(c3cc(Cl)ccc3C)CC2)cc1,65.9% (active)
9,O=C(Nc1cccc(NC(=O)N2CCN(c3ccccc3)CC2)c1)N1CCN(c2ccccc2)CC1,53.4% (active)
10,CC(=O)c1ccc(NC(=O)c2cc(-c3cccs3)on2)cc1,5.25% (inactive)
11,COc1ccc(NC(=O)c2oc3ccc(S(=O)(=O)N4CCOCC4)cc3c2C)cc1,57.4% (active)
12,CCCCn1c(SCc2ncc(-c3ccccc3)o2)nc2cc(S(N)(=O)=O)ccc21,63.4% (active)
13,O=C1NC[C@@H](CCCCN2CCN(CCc3ccc(O)cc3)C(=O)C2=O)N(CC2CCCCC2)C1=O,3.12% (inactive)
14,O=C1C(Cl)=C(Oc2ccccc2)C(=O)c2ccccc21,50.9% (active)
15,COc1ccc(NC(=O)CN(C)C(=O)c2cc(-c3ccc(C)o3)nc3ccccc23)cc1,54.9% (active)
16,O=C(CC[C@H]1O[C@@H](n2ccc(=O)[nH]c2=O)[C@H](O)[C@@H]1O)N[C@H](Cc1ccccc1)C(=O)NCCCN1CCCC1=O,-13.5% (inactive)
17,CC(C)C[C@H]1CNC(=O)C(=O)N1C[C@H]1CCCN1C[C@H](Cc1ccc(O)cc1)N1C[C@H](CC(C)C)N(CC2CCCCCC2)C(=O)C1=O,6.77% (inactive)
18,C[C@H]1CN([C@@H](C)CO)C(=O)CCCn2nncc2CO[C@@H]1CN(C)C(=O)Nc1ccc(N2CCN(C)CC2)cc1,5.42% (inactive)
19,Cc1c(C(=O)Nc2ccccc2Cl)oc2ccc(S(=O)(=O)N3CCC4(CC3)OCCO4)cc12,46.8% (inactive)
20,Cc1ccccc1-n1nnc2c(=O)oc3ccccc3c21,-7.09% (inactive)
21,C[N+](C)(C)CCNC(=O)c1cc[n+](Cc2ccccc2)c(/C=N/O)c1,5.47% (inactive)

row,SMILES,inhibition
1,Cc1nnsc1S(=O)(=O)Cc1ccccc1Cl,-3.1% (inactive)
2,Cc1ccc(Cn2cc(CN3CC(N4CCN(C)CC4)CS3(=O)=O)nn2)cc1 (stereo not drawn),-10.1% (inactive)
3,CCN1C(=O)C(CC(=O)Nc2cc(C)ccc2C)SC1=Nc1ccc(S(N)(=O)=O)cc1 (stereo not drawn),6.51% (inactive)
4,CCc1nc2oc3ccccc3c(=O)c2c(=O)n1Cc1ccc(OC)cc1,3.24% (inactive)
5,CCCCOCCCNC(=O)C[C@@H]1C[C@@]2(C(=O)OCC)CCCC=C2N(CCC2=CCCCC2)C1=O,-7.17% (inactive)
6,Cc1cccc(C)c1NC(=O)C(c1ccc(C(F)(F)F)cc1)n1c(=O)c(-c2ccco2)nc2ccccc21 (stereo not drawn),-9.78% (inactive)
7,O=C(Nc1ccccc1)N1CCN(C2c3ccccc3-c3ccccc32)CC1,3.75% (inactive)
8,C[C@H](NC(=O)[C@@H]1CCCN1C(=O)[C@@H]1CCCN1C(=O)c1ccccc1)c1ccccc1,2.01% (inactive)
9,CCOC(=O)C1=C(C(=O)OCC)C2N(Cc3ccc(C#N)cc3)c3ccccc3[C@@]23C[C@@H](C(=O)OC)N(S(=O)(=O)c2ccc(F)cc2)C3=N1 (stereo partly drawn),-16.3% (inactive)
10,Nc1c(C(=O)c2cccs2)sc2nsc(SCCN3CCCCC3)c12,61.2% (active)
11,COc1cc(/C=N/NC(=S)Nc2cccnc2)cc(OC)c1O,-25% (inactive)
12,COc1ccccc1OCCNC(=O)C(CCSC)NC(=O)COc1ccccc1 (stereo not drawn),-26.3% (inactive)
13,COC(=O)c1cc(S(=O)(=O)Nc2ccc(C)c(F)c2)c[nH]1,3.38% (inactive)
14,O=C(NCc1ccc(F)cc1F)[C@@H]1CCCN1C(=O)[C@@H]1CCCN1C(=O)c1cccc(Cl)c1,-26.2% (inactive)
15,Cc1cccc(NC(=O)c2ccc(COc3ccccc3[N+](=O)[O-])o2)n1,51.5% (active)
16,COc1cccc(NC(=O)N(C)C[C@@H]2OCc3cn(nn3)CCCC(=O)N([C@@H](C)CO)C[C@H]2C)c1,-3.32% (inactive)
17,O=C(/C=C(O)/C=C/c1ccc(O)cc1)/C=C/c1ccc(O)cc1,68.2% (active)
18,NC(=O)c1oc2ccccc2c1NC(=O)CS(=O)(=O)c1ccccc1,-13.1% (inactive)
19,COc1ccc(C(=O)NNC(=S)NC(=O)c2ccccc2)cc1,66.3% (active)
20,COCCn1c(C)cc(C(=O)CSc2nnc(C3CC3)n2C2CC2)c1C,10.2% (inactive)
21,COC(=O)C1=C(C)NC(=S)NC1c1ccc(OC)cc1 (stereo not drawn),-22.6% (inactive)

row,SMILES,inhibition
1,CCN1CCc2c(C#N)c(NCc3ccccc3)nc(NCCO)c2C1,106% (active)
2,CS(=O)(=O)Nc1cccc(C2=NN(C(=O)c3cccc(F)c3)C(c3cccs3)C2)c1 (stereo not drawn),62.3% (active)
3,CCN(CC)c1ccc(NC(=O)c2ccc(Cl)nc2)cc1,6.5% (inactive)
4,COc1ccc(CN(C)C(=O)Cc2ccsc2)c(OC)c1OC,-26.8% (inactive)
5,O=C(Cn1cnc2ccccc2c1=O)NCC1COc2ccccc2O1 (stereo not drawn),-0.58% (inactive)
6,CC(C)(C)OC(=O)CNC(=O)c1[nH]cnc1C(=O)N[C@@H](Cc1ccccc1)C(=O)OCc1ccccc1,51.3% (active)
7,Cc1ccc(-c2ccc(/C=N/NC(=O)CN3CCOCC3)o2)cc1[N+](=O)[O-],3.41% (inactive)
8,CN(C(=O)CN1C(=O)NC(C)(CCc2ccccc2)C1=O)c1ccccc1 (stereo not drawn),9.09% (inactive)
9,Nc1ncnc2c1ncn2[C@@H]1O[C@H](C(=O)N[C@@H](CCc2ccccc2)C(=O)NCC(=O)N2CCOCC2)[C@@H](O)[C@H]1O,8.4% (inactive)
10,CCOc1ccccc1C(=O)N1CCC[C@@H]1C(=O)N1CCC[C@H]1C(=O)NCc1ccccc1,-5.66% (inactive)
11,CCOC(=O)c1c(NC(=O)C2(C)Cc3ccccc3C(=O)O2)sc2c1CCCC2 (stereo not drawn),-23.7% (inactive)
12,COc1cc2ccccc2cc1C(=O)Nc1ccc(NC(=O)c2cccs2)cc1,58.9% (active)
13,COc1cc(C2CC(=O)Oc3cc(OC)c(OC)c(OC)c32)cc(OC)c1OC (stereo not drawn),3.9% (inactive)
14,CC(C)C1Cc2[nH][nH]c(=O)c2C(c2ccc(Cl)cc2)O1 (stereo not drawn),-21.6% (inactive)
15,CC(=O)NC(=S)NNC(=O)c1ccc(Br)cc1,25.8% (inactive)
16,O=C(NCCN1CCOCC1)c1cc(Sc2cccc(Cl)c2)nc2ccccc12,-6.08% (inactive)
17,O=C(O)CSCc1ccc(C(=O)O)o1,8.93% (inactive)
18,CO[C@@H]1CN(C)C(=O)c2cc(NC(=O)Nc3cc(F)ccc3F)ccc2OC[C@H](C)N(C(=O)c2ccccn2)C[C@@H]1C,-23.9% (inactive)
19,CSCCC(NC(=O)COc1ccccc1)C(=O)OCCOc1ccc(F)cc1 (stereo not drawn),37.1% (inactive)
20,C=C1C(=O)OC2C1CCC(C)=CCCC1(C)OC21 (stereo not drawn),-17.7% (inactive)
21,Cc1ccc2cc(C)c(N3CCN(c4ccc(F)cc4)CC3)nc2c1,-19.1% (inactive)

row,SMILES,inhibition
1,Cc1ccc(C2=CSC3=NS(=O)(=O)CCN23)cc1C,10.5% (inactive)
2,COc1ccc(-c2ccccc2C2Cc3nnccc3CN2C(=O)Nc2ccccc2)cc1 (stereo not drawn),-11.4% (inactive)
3,CCOC(=O)c1c(N)c(C#N)nn1-c1ccccc1C(=O)OC,5.89% (inactive)
4,CCOc1ccc(N(CC(=O)OC)S(=O)(=O)c2c(C)noc2C)cc1,1.95% (inactive)
5,Cc1ccccc1N/C(SCc1ccc(Cl)cc1)=C(/C#N)C(N)=O,-9.21% (inactive)
6,Cc1ccc(S(=O)(=O)N[C@H]2CCC[C@@H]2O)cc1,-6.11% (inactive)
7,COC(=O)c1ccc(Oc2nc(Nc3ccc(F)cc3)nc(N3CCCC3)n2)cc1,-16.1% (inactive)
8,CN(C)S(=O)(=O)c1cccc(NC(=O)COC(=O)c2cc(=O)[nH]c(=O)[nH]2)c1,-12.5% (inactive)
9,CCOc1cc(N2CCOCC2)c(OCC)cc1NC(=O)COc1cccc2cccnc12,56.4% (active)
10,O=C(Nc1ccccn1)C1CCN(S(=O)(=O)c2ccccc2)CC1,0.4% (inactive)
11,COC(=O)C[C@@H]1C=C[C@@H](NC(=O)c2cccnc2)[C@@H](CO)O1,-15.9% (inactive)
12,CCC(C(=O)OCC(=O)Nc1c(Cl)cc(Cl)cc1Cl)c1ccccc1 (stereo not drawn),15.1% (inactive)
13,CC(=O)N1CCN(C(=O)c2cc(-c3ccc(Cl)s3)nc3ccccc23)CC1,52% (active)
14,CC(C)[C@H]1COCCS(=O)(=O)N1Cc1ccccc1-c1cccc2c1sc1ccccc12,-54.8% (inactive)
15,CCC(=O)N1Cc2cc(C(=O)NCc3cccc(F)c3)nc(-c3cccc(C4=CCCC4)c3)c2[C@H]1CCO,-2.34% (inactive)
16,Cc1ccc(-n2c(C)cc(/C=N\NC(=O)CC(=O)NC(C)C)c2C)cc1,97.7% (active)
17,CCOc1ncccc1C(=O)OCC(=O)c1c[nH]c2ccccc12,42% (inactive)
18,C[C@H](CO)N1C[C@H](C)[C@H](CN(C)C(=O)Nc2ccc(C(F)(F)F)cc2)Oc2c(NC(=O)c3ccncc3)cccc2C1=O,3.31% (inactive)
19,CCCCCn1nnnc1-c1nc2cc3ccccc3cc2[nH]c1=O,21.1% (inactive)
20,COC(=O)N1Cc2ccnnc2CC1c1ccccc1Br (stereo not drawn),-6.91% (inactive)
